Published values from different studies.
Target: Aurora kinase C (AURKC, Homo sapiens, UniProt Q9UQB9)
One construct used (Q9UQB9 1-309): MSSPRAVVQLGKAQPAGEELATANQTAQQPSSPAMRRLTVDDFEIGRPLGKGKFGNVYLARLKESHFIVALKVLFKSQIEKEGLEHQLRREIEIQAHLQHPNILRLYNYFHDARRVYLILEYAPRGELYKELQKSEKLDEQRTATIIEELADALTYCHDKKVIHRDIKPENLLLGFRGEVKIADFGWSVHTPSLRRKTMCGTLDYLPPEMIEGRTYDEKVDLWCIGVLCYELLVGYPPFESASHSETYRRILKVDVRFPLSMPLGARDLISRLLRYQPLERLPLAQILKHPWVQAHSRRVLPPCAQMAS

CNC(=O)Nc1ccc2c(c1)CC[C@@]21OC(=O)N(CC(=O)N(Cc2ccc(F)cc2)[C@@H](C)C(F)(F)F)C1=O — remaining binding (cell-free assay, competition with immobilised ligand; 1 µM): 100%
COc1cnc(Nc2cccc(S(N)(=O)=O)c2)nc1N1CCN(c2ccccc2)C(=O)C1 — remaining binding (binding, competition with immobilised ligand; 1 µM): 97%
COc1cccc(CNC(=O)c2nc3scc(COCc4ccc(C(=O)O)cc4)c3c(=O)[nH]2)c1 — remaining binding (cell-free assay, competition with immobilised ligand; 1 µM): 67.3%
Cc1cnc(Nc2ccc(C(=O)N3CCC(N4CCCC4)CC3)cc2)nc1-c1cc2ccccc2s1 — remaining binding (binding, competition with immobilised ligand; 1 µM): 4.3%
CN(C)c1nccc(-c2cnc3ncccn23)n1 — remaining binding (binding; 1 µM): 100%
FC(F)(F)Oc1cccc(-c2cnc3ccc(-c4ccncc4)nn23)c1 — remaining binding (cell-free assay, competition with immobilised ligand; 5 µM): 78%
CN(CCCC(F)(F)F)c1nccc(-c2cnn3ncccc23)n1 — remaining binding (binding; 1 µM): 100%
C=CC(=O)N1CCC(C(=O)NCC(=O)N2CCN(c3nc(-c4cnc(N)nc4C(F)F)nc(N4CCOCC4)n3)CC2)CC1 — remaining binding (binding, competition with immobilised ligand; 1 µM): 100%
CO[C@@H](C)c1c(Nc2ccc([C@H](N(C)C(=O)C3CCS(=O)(=O)CC3)C(F)(F)F)cc2)cnc2cc(Cl)nn12 — remaining binding (cell-free assay, competition with immobilised ligand; 1 µM): 77%
C[C@@H]1CCN(c2nccc(-c3cnn4ncccc34)n2)C1 — remaining binding (binding; 1 µM): 98%
O=C(c1ccc(Nc2nccc(-c3cc4ccccc4s3)n2)cc1)N1CCC(N2CCCC2)CC1 — remaining binding (binding, competition with immobilised ligand; 1 µM): 30%
O=C(Nc1c[nH]nc1C(=O)NC1CCNCC1)c1cc(F)cc(F)c1 — remaining binding (binding, competition with immobilised ligand; 1 µM): 84%
CC1CCCN1c1nccc(-c2cnn3ncccc23)n1 (stereo not shown) — remaining binding (binding; 1 µM): 89%
COc1cnc(Nc2cccc(S(N)(=O)=O)c2)nc1N1CCN(c2ccccc2)CC1 — remaining binding (binding, competition with immobilised ligand; 1 µM): 84%
N[C@H]1CCN(c2nccc(-c3cnn4ncccc34)n2)C1 — remaining binding (binding; 1 µM): 97%
CC(=O)Nc1c(C(C)=O)c(=O)n(C)c2nc(-c3ccc(Cl)cc3Cl)c(-c3ccc(Cl)cc3)cc12 — remaining binding (cell-free assay, competition with immobilised ligand; 1 µM): 100%
COc1ncc2cc3ccccc3nc2c1C#N — remaining binding (cell-free assay, competition with immobilised ligand; 5 µM): 100%
COc1ccc2c(c1)O[C@H](c1ccc(OC)c(OC)c1)C[C@@H]2NC(=O)C1(c2ccc3c(c2)OC(F)(F)O3)CC1 — remaining binding (cell-free assay, competition with immobilised ligand; 1 µM): 100%
CCN1CCN(Cc2ccc(C(=O)Nc3ccc(C)c(Oc4ccc5c(c4)CC(=O)N5)c3)cc2C(F)(F)F)CC1 — remaining binding (binding, competition with immobilised ligand; 1 µM): 91%
O=C(c1ccc(Nc2ncc(Cl)c(-c3ccc(Cl)s3)n2)cc1)N1CCC(N2CCCC2)CC1 — remaining binding (binding, competition with immobilised ligand; 1 µM): 2.8%
O=C(Nc1cccnn1)N1CCC(=Cc2cccc(Oc3ccc(C(F)(F)F)cn3)c2)CC1 — remaining binding (cell-free assay, competition with immobilised ligand; 1 µM): 100%
CN(C)c1nccc(-c2cnn3ncccc23)n1 — remaining binding (binding; 1 µM): 100%
